Experiments:
[1] = target: T1, cGMP-specific 3',5'-cyclic phosphodiesterase (Homo sapiens, UniProt O76074); assay: Inhibition of N-terminal GST-tagged full length recombinant human PDE5A1 catalytic domain expressed in Baculovirus infected Sf9 insect cells using FAM-cGMP as substrate after 1 hr by fluorescence polarization assay
[2] = target: Dual specificity calcium/calmodulin-dependent 3',5'-cyclic nucleotide phosphodiesterase 1A (Homo sapiens) (UniProt P54750); assay: Inhibition of N-terminal GST-tagged full length recombinant human PDE1A expressed in Baculovirus infected Sf9 insect cells at 25 uM using FAM-cAMP as substrate after 1 hr by fluorescence polarization assay relative to control
[3] = target: cGMP-dependent 3',5'-cyclic phosphodiesterase (Homo sapiens) (UniProt O00408); assay: Inhibition of N-terminal FLAG-tagged human PDE2A1 (2 to 941 residues) expressed in Baculovirus infected Sf9 insect cells at 25 uM using FAM-cAMP as substrate after 1 hr by fluorescence polarization assay relative to control
[4] = target: 3',5'-cyclic-AMP phosphodiesterase 4A (Homo sapiens) (UniProt P27815); assay: Inhibition of N-terminal GST-tagged full length recombinant human PDE4A1A expressed in Baculovirus infected Sf9 insect cells at 6 uM using FAM-cAMP as substrate after 1 hr by fluorescence polarization assay relative to control
Homo sapiens [5] = organism: Homo sapiens; assay: Selectivity ratio of IC50 for N-terminal GST-tagged recombinant human PDE3B (592 end residues) to IC50 for N-terminal GST-tagged full length recombinant human PDE5A1 catalytic domain
Homo sapiens [6] = organism: Homo sapiens; assay: Selectivity ratio of IC50 for N-terminal GST-tagged full length recombinant human PDE4A1A to IC50 for N-terminal GST-tagged full length recombinant human PDE5A1 catalytic domain
Homo sapiens [7] = organism: Homo sapiens; assay: Selectivity ratio of IC50 for N-terminal GST-tagged full length recombinant human PDE6C to IC50 for N-terminal GST-tagged full length recombinant human PDE5A1 catalytic domain
[8] = target: cGMP-inhibited 3',5'-cyclic phosphodiesterase 3B (Homo sapiens) (UniProt Q13370); assay: Inhibition of N-terminal GST-tagged recombinant human PDE3B (592 end residues) expressed in Baculovirus infected Sf9 insect cells at 25 uM using FAM-cAMP as substrate after 1 hr by fluorescence polarization assay relative to control
Homo sapiens [9] = organism: Homo sapiens; assay: Selectivity ratio of IC50 for N-terminal FLAG-tagged human PDE2A1 (2 to 941 residues) to IC50 for N-terminal GST-tagged full length recombinant human PDE5A1 catalytic domain
Homo sapiens [10] = organism: Homo sapiens; assay: Selectivity ratio of IC50 for N-terminal GST-tagged full length recombinant human PDE1A to IC50 for N-terminal GST-tagged full length recombinant human PDE5A1 catalytic domain
[11] = target: Cone cGMP-specific 3',5'-cyclic phosphodiesterase subunit alpha' (Homo sapiens, UniProt P51160); assay: Inhibition of N-terminal GST-tagged full length recombinant human PDE6C expressed in Baculovirus infected Sf9 insect cells using […] as substrate after 1 hr by fluorescence polarization assay
[12] = target: cGMP-inhibited 3',5'-cyclic phosphodiesterase 3B (Homo sapiens) (UniProt Q13370); assay: Inhibition of N-terminal GST-tagged recombinant human PDE3B (592 end residues) expressed in Baculovirus infected Sf9 insect cells at 5.5 uM using FAM-cAMP as substrate after 1 hr by fluorescence polarization assay relative to control
[13] = target: 3',5'-cyclic-AMP phosphodiesterase 4A (Homo sapiens) (UniProt P27815); assay: Inhibition of N-terminal GST-tagged full length recombinant human PDE4A1A expressed in Baculovirus infected Sf9 insect cells at 1 uM using FAM-cAMP as substrate after 1 hr by fluorescence polarization assay relative to control
Thoracic aorta [14] = assay: Vasorelaxant activity in norepinephrine-pretreated New Zealand rabbit thoracic aorta assessed as increase in aortic relaxation at 1 uM measured after 15 mins relative to control; assay type: functional, Oryctolagus cuniculus; set-up: scale not given: the % may be the effect or the level left
How it was run: (§1)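 Thoracic aortic rings from New Zealand white rabbits were held in Krebs buffer at 2 g resting tension (0%) and equilibrated 2 h. Rings were contracted to maximum with 1 µM norepinephrine (100%). Compounds were added cumulatively at 15 min intervals, with tension recorded 15 min after each dose. Relaxation % = (max − recorded)/(max − 2 g) × 100; n = 1–2 rings.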

[15] = target: cGMP-dependent 3',5'-cyclic phosphodiesterase (Homo sapiens) (UniProt O00408); assay: Inhibition of N-terminal FLAG-tagged human PDE2A1 (2 to 941 residues) expressed in Baculovirus infected Sf9 insect cells at 5.5 uM using FAM-cAMP as substrate after 1 hr by fluorescence polarization assay relative to control
[16] = target: Dual specificity calcium/calmodulin-dependent 3',5'-cyclic nucleotide phosphodiesterase 1A (Homo sapiens) (UniProt P54750); assay: Inhibition of N-terminal GST-tagged full length recombinant human PDE1A expressed in Baculovirus infected Sf9 insect cells at 5.5 uM using FAM-cAMP as substrate after 1 hr by fluorescence polarization assay relative to control
Thoracic aorta [17] = assay: Vasorelaxant activity in norepinephrine-pretreated New Zealand rabbit thoracic aorta assessed as increase in aortic relaxation at 10 uM measured after 15 mins relative to control; assay type: functional, Oryctolagus cuniculus; set-up: scale not given: the % may be the effect or the level left; how it was run: as §1
[18] = target: cGMP-inhibited 3',5'-cyclic phosphodiesterase 3B (Homo sapiens) (UniProt Q13370); assay: Inhibition of N-terminal GST-tagged recombinant human PDE3B (592 end residues) expressed in Baculovirus infected Sf9 insect cells at 12.5 uM using FAM-cAMP as substrate after 1 hr by fluorescence polarization assay relative to control
[19] = target: cGMP-dependent 3',5'-cyclic phosphodiesterase (Homo sapiens) (UniProt O00408); assay: Inhibition of N-terminal FLAG-tagged human PDE2A1 (2 to 941 residues) expressed in Baculovirus infected Sf9 insect cells at 12.5 uM using FAM-cAMP as substrate after 1 hr by fluorescence polarization assay relative to control
[20] = target: Dual specificity calcium/calmodulin-dependent 3',5'-cyclic nucleotide phosphodiesterase 1A (Homo sapiens) (UniProt P54750); assay: Inhibition of N-terminal GST-tagged full length recombinant human PDE1A expressed in Baculovirus infected Sf9 insect cells at 12.5 uM using FAM-cAMP as substrate after 1 hr by fluorescence polarization assay relative to control
[21] = target: 3',5'-cyclic-AMP phosphodiesterase 4A (Homo sapiens) (UniProt P27815); assay: Inhibition of N-terminal GST-tagged full length recombinant human PDE4A1A expressed in Baculovirus infected Sf9 insect cells at 3 uM using FAM-cAMP as substrate after 1 hr by fluorescence polarization assay relative to control
[22] = target: T1, cGMP-specific 3',5'-cyclic phosphodiesterase; assay: Inhibition of PDE5 (unknown origin)
[23] = target: Dual specificity calcium/calmodulin-dependent 3',5'-cyclic nucleotide phosphodiesterase 1A (Homo sapiens) (UniProt P54750); assay: Inhibition of N-terminal GST-tagged full length recombinant human PDE1A expressed in Baculovirus infected Sf9 insect cells at 250 uM using FAM-cAMP as substrate after 1 hr by fluorescence polarization assay relative to control
[24] = target: cGMP-dependent 3',5'-cyclic phosphodiesterase (Homo sapiens) (UniProt O00408); assay: Inhibition of N-terminal FLAG-tagged human PDE2A1 (2 to 941 residues) expressed in Baculovirus infected Sf9 insect cells at 40 uM using FAM-cAMP as substrate after 1 hr by fluorescence polarization assay relative to control
[25] = target: cGMP-inhibited 3',5'-cyclic phosphodiesterase 3B (Homo sapiens) (UniProt Q13370); assay: Inhibition of N-terminal GST-tagged recombinant human PDE3B (592 end residues) expressed in Baculovirus infected Sf9 insect cells at 250 uM using FAM-cAMP as substrate after 1 hr by fluorescence polarization assay relative to control
[26] = target: 3',5'-cyclic-AMP phosphodiesterase 4A (Homo sapiens) (UniProt P27815); assay: Inhibition of N-terminal GST-tagged full length recombinant human PDE4A1A expressed in Baculovirus infected Sf9 insect cells at 50 uM using FAM-cAMP as substrate after 1 hr by fluorescence polarization assay relative to control

Chain of Dual specificity calcium/calmodulin-dependent 3',5'-cyclic nucleotide phosphodiesterase 1A (Homo sapiens) (P54750 whole entry, the tested form may be a part): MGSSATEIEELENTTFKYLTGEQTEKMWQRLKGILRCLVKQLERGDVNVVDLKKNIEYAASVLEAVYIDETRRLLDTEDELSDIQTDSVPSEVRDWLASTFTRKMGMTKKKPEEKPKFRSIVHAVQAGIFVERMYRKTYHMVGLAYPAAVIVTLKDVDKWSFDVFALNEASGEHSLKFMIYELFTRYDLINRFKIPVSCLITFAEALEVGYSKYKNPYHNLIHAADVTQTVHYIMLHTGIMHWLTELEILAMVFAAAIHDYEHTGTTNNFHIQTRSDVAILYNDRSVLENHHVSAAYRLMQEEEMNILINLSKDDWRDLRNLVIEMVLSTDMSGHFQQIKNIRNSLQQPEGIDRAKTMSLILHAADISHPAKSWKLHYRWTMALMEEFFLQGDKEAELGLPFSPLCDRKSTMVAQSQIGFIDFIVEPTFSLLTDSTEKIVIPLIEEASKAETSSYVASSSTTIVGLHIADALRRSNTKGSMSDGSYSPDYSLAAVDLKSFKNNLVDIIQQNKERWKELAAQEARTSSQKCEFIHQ
Chain of Cone cGMP-specific 3',5'-cyclic phosphodiesterase subunit alpha' (P51160 whole entry): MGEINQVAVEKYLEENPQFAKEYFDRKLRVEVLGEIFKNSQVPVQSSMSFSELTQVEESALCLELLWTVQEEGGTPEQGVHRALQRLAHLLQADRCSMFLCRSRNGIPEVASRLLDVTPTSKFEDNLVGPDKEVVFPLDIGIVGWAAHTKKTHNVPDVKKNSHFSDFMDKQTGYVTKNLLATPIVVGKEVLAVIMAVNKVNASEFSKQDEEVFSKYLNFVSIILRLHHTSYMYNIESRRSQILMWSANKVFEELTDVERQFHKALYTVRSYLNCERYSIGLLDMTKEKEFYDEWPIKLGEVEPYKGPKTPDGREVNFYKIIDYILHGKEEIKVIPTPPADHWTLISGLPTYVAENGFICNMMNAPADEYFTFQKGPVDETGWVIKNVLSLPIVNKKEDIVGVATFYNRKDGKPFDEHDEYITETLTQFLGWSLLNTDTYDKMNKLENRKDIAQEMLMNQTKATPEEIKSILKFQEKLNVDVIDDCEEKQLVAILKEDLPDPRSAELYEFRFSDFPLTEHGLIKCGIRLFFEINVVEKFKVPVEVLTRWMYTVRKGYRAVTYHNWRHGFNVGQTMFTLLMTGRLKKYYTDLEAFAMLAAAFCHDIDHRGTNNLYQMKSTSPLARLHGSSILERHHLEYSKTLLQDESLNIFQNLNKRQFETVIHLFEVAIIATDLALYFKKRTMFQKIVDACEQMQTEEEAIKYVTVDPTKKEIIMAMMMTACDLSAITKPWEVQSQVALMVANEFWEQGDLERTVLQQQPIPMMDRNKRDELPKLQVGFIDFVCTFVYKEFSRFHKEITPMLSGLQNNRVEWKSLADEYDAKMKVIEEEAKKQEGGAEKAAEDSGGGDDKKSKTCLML
Chain of cGMP-dependent 3',5'-cyclic phosphodiesterase (Homo sapiens) (O00408 whole entry, the tested form may be a part): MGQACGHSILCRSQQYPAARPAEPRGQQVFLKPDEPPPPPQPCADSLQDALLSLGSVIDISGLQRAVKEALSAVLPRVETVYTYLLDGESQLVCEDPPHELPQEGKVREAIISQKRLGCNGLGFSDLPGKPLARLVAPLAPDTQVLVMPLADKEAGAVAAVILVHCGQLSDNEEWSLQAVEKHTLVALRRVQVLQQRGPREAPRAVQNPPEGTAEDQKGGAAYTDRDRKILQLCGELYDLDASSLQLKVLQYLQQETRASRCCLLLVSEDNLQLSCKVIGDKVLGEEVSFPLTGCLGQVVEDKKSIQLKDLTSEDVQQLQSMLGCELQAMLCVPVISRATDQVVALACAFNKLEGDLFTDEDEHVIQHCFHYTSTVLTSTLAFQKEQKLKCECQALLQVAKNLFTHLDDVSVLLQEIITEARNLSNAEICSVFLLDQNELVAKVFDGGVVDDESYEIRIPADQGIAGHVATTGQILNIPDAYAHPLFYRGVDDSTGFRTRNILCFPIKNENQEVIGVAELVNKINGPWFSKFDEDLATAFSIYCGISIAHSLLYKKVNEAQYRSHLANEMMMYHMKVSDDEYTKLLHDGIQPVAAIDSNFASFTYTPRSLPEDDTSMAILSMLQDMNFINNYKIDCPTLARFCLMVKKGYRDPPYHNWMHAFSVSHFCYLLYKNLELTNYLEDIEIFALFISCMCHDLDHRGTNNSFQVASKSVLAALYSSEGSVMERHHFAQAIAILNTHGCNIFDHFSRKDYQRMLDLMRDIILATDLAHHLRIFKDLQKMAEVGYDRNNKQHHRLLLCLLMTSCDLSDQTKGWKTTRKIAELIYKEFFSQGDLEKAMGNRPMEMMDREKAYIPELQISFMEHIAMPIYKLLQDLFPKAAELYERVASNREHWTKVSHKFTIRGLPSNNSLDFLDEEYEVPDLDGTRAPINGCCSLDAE
Chain of cGMP-inhibited 3',5'-cyclic phosphodiesterase 3B (Homo sapiens) (Q13370 whole entry, looked up, the tested form may be a part): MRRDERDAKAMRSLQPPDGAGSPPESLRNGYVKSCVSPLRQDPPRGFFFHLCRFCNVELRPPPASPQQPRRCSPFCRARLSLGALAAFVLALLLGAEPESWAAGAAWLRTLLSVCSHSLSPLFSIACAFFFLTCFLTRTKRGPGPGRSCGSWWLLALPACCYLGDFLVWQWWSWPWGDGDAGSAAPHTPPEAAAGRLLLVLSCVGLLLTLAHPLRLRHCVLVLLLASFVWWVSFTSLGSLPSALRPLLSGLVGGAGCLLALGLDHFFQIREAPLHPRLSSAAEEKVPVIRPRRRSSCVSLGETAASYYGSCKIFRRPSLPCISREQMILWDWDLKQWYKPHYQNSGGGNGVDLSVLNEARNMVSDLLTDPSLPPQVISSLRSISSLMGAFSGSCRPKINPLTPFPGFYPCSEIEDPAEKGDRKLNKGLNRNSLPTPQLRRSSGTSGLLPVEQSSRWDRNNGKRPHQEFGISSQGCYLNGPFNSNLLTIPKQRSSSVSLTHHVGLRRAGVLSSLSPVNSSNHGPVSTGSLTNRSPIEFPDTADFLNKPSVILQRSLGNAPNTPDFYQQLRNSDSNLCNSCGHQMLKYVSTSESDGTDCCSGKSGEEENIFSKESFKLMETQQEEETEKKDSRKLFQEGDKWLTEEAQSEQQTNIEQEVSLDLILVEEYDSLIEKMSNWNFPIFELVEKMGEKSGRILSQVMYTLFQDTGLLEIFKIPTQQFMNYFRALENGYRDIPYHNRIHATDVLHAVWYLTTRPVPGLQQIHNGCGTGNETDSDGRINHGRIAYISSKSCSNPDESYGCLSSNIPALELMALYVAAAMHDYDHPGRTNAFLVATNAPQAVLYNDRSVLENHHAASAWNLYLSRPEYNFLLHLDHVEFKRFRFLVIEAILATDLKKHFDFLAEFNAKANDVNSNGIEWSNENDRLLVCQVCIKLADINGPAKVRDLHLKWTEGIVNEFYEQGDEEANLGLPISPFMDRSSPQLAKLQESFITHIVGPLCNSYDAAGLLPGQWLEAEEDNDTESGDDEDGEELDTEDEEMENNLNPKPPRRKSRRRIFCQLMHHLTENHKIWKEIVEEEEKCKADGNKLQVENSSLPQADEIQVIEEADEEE
Chain of 3',5'-cyclic-AMP phosphodiesterase 4A (Homo sapiens) (P27815 whole entry, the tested form may be a part): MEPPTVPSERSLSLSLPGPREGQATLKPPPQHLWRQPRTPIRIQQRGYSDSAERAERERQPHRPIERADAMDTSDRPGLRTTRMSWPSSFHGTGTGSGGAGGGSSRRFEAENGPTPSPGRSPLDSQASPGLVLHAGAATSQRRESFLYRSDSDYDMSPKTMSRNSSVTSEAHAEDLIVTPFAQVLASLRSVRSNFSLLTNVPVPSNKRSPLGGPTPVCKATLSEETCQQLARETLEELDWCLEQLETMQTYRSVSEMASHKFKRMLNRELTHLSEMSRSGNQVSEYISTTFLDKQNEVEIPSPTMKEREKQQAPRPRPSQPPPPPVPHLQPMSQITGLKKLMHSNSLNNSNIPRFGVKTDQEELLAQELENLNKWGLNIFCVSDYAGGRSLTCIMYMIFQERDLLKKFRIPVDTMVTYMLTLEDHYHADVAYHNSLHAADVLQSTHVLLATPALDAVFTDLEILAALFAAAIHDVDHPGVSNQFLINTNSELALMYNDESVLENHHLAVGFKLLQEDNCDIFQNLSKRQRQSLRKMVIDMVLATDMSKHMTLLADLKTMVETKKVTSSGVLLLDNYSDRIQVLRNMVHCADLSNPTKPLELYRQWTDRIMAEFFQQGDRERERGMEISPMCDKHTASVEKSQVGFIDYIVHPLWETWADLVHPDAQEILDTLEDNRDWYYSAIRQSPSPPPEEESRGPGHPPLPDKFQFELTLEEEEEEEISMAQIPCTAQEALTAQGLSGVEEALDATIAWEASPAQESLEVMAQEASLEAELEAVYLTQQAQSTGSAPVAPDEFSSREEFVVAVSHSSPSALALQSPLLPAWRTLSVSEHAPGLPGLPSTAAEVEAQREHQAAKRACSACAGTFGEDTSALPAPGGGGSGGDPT

| Structure (SMILES) | IC50 [1] | Ratio IC50 (Homo sapiens [5]) | Ratio IC50 (Homo sapiens [6]) | Ratio IC50 (Homo sapiens [7]) | Ratio IC50 (Homo sapiens [9]) | Ratio IC50 (Homo sapiens [10]) | IC50 [11] | other results |
| --- | --- | --- | --- | --- | --- | --- | --- | --- |
| CCc1ccc(C2c3[nH]c4ccccc4c(=O)c3CN2c2ncc(-c3ccc(OC)c(OC)c3)cn2)s1 (configuration not stated) | 1.25 nM | – | – | – | – | – | – | – |
| CCc1ccc(C2c3[nH]c4ccccc4c(=O)c3CN2c2ccccn2)s1 (configuration not stated) | 2.85 nM | – | – | – | – | – | – | – |
| CCc1ccc(C2c3[nH]c4ccccc4c(=O)c3CN2c2ncccn2)s1 (configuration not stated) | 2.5 nM | > 10000 | > 2500 | 1.5 | > 10000 | > 10000 | 3.7 nM | inhibition [2]: 3.5%; inhibition [3]: 37%; inhibition [4]: 8%; inhibition [8]: 2.5% |
| CCc1ccc(C2c3[nH]c4ccccc4c(=O)c3CN2c2ccc(-c3ccccn3)cn2)s1 (configuration not stated) | 1.2 nM | – | – | – | – | – | – | – |
| CCc1ccc(C2c3[nH]c4ccccc4c(=O)c3CN2c2ncc(-c3ccccn3)cn2)o1 (racemic) | 0.54 nM | > 10000 | > 2500 | 4.3 | > 10000 | > 10000 | 2.3 nM | inhibition [12]: 8%; inhibition [13]: 5%; Activity (Thoracic aorta [14]): >90%; inhibition [15]: 10%; inhibition [16]: 2.5% |
| CCc1ccc([C@H]2c3[nH]c4ccccc4c(=O)c3CN2c2ncc(-c3ccccn3)cn2)o1 | 0.97 nM | > 10000 | > 2500 | 3.9 | > 10000 | > 10000 | 3.8 nM | Activity (Thoracic aorta [17]): 30%; inhibition [18]: 10%; inhibition [19]: 51%; inhibition [20]: 7.5%; inhibition [21]: 12% |
| OCc1ccc(-c2nccc3c2[nH]c2ccccc23)o1 [PERLOLYRIN] | – | – | – | – | – | – | – | IC50 [22]: 9300 nM |
| CCc1ccc([C@H]2c3[nH]c4ccccc4c(=O)c3CN2c2ncc(-c3ccccn3)cn2)s1 | 26.9 nM | > 10000 | > 2500 | 1.3 | > 1500 | > 10000 | 34.1 nM | Activity (Thoracic aorta [17]): 30%; inhibition [23]: 8%; inhibition [24]: 32%; inhibition [25]: 2%; inhibition [26]: 1% |
| OCc1ccoc1-c1nccc2c1[nH]c1ccccc12 | – | – | – | – | – | – | – | IC50 [22]: 4900 nM |

Source: ChEMBL document CHEMBL4196066, “Design and synthesis of furyl/thineyl pyrroloquinolones based on natural alkaloid perlolyrine, lead to the discovery of potent and selective PDE5 inhibitors” (Eur J Med Chem, 2018)
